Data set [1] can be described thus: folding enthalpy; higher = less favourable; fluorescence melt of hairpins on a sequencing array, two-state fit. Particulars: sodium 0.088 M. The procedure, abridged:
(§1)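 Two-state fits, bootstrapped, provided melting temperature and folding enthalpy from Cy3 fluorescence normalised to pre-quench Cy3 and to control constructs. Library hairpins with annealed Cy3 and quencher oligos were imaged on a sequenced MiSeq flow cell in 50 mM Na-HEPES pH 8.0, 25 mM NaCl, at 2.5 °C intervals up to 60 °C. Four replicates were combined with inverse-variance weighting. A 9.35 °C upward shift was applied to fitted temperatures to match UV melts.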

Data set [2] in a line: melting temperature; fluorescence melt of hairpins on a sequencing array, two-state fit, raised by 9.35 °C to match UV melts. Particulars: sodium 0.088 M. The procedure, abridged:
as §1

Regarding GCTTGCGCGAAAGCGAGC (((..(((....)))))), in data set [1], the folding enthalpy was -13.3 kcal/mol. In addition, the Tm in data set [2] was determined as 56.2 °C.
Take GCTTGCGGAAACGCAAAC (.(((((....))))).): in data set [1], the folding enthalpy is -12.4 kcal/mol. Besides, the Tm in data set [2] was determined as 44.6 °C.
For the sequence GCTTGCGGAAACGTAGGC ((.(.((....)).).)), in data set [1], the folding enthalpy is -11.7 kcal/mol. Besides, the Tm in data set [2] turned out to be 38.6 °C.
The like results for GCTTGGAAACAAGC (((((....))))) were, in that order, -31 kcal/mol and 53.7 °C.
Consider GCTTGGCGAAAGCCCCGC ((..(((....)))..)), for which the folding enthalpy in data set [1] is -12 kcal/mol. Also, the Tm in data set [2] was 35.8 °C.
With GCTTGGCGAAAGCCTTGC ((..(((....)))..)), the folding enthalpy in data set [1] is -18.1 kcal/mol. In addition, the Tm in data set [2] was found to be 43.5 °C.
The corresponding values for GCTTGGCGAAAGCTACGC ((.(.((....)).).)) are -14.8 kcal/mol and 43.3 °C.
Regarding GCTTGGCGAAAGCTATGC ((.(.((....)).).)), the folding enthalpy in data set [1] is -15.6 kcal/mol. Further, the Tm in data set [2] stood at 47.9 °C.
The like results for GCTTGGGGAAACCCGAGC (((.(((....))).))) were, in that order, -41.7 kcal/mol and 56.7 °C.
Regarding GCTTGGGGAAACCTGAGC (((..((....))..))), the folding enthalpy in data set [1] was -30.3 kcal/mol. Besides, the Tm in data set [2] turned out to be 40 °C.
Consider GCTTGTGGAAACATGAGC (((..((....))..))), for which, in data set [1], the folding enthalpy was -29.4 kcal/mol. Besides, the Tm in data set [2] is 37.7 °C.
On to GCTTTACGAAAGTAAGC (((.(((....)))))), for which the folding enthalpy in data set [1] was -22.7 kcal/mol. Also, the Tm in data set [2] came out at 46.2 °C.
As to GCTTTAGCGAAAGCTAGC (((..(((....)))))), the folding enthalpy in data set [1] was -8.44 kcal/mol. Besides, the Tm in data set [2] is 42.3 °C.
As for GCTTTAGGAAACTAAAGC (((((((....))))))), in data set [1], the folding enthalpy is -39.1 kcal/mol. Moreover, the Tm in data set [2] worked out at 54.4 °C.
With GCTTTAGGAAACTAAGGC ((.((((....)))).)), the folding enthalpy in data set [1] is -27.7 kcal/mol. The Tm in data set [2] was 37 °C.
The like results for GCTTTCCCGAAAGGGAGC (((..(((....)))))) were, in that order, -10.2 kcal/mol and 34.3 °C.
For the sequence GCTTTCGAAAGAAACAGC ((((((....)))..))), the folding enthalpy in data set [1] is -16.3 kcal/mol. In addition, the Tm in data set [2] was found to be 32.8 °C.
GCTTTCGAAAGAAGAAGC ((((((....)))..))): the folding enthalpy in data set [1] was -22.2 kcal/mol. Further, the Tm in data set [2] was 32.1 °C.
The corresponding values for GCTTTCGAAAGAAGAGC ((((((....))).))) are -17.5 kcal/mol and 37.3 °C.
The corresponding values for GCTTTCGAAAGAAGCAGC ((((((....)))..))) are -12.9 kcal/mol and 35.4 °C.
The like results for GCTTTCGAAAGAAGGAGC ((((((....)))..))) were, in that order, -17.8 kcal/mol and 31.5 °C.
For the sequence GCTTTCGGAAACGAAAAC (.(((((....))))).), the folding enthalpy in data set [1] is -22.4 kcal/mol. The Tm in data set [2] turned out to be 36.4 °C.
The like results for GCTTTCGGAAACGGAAGC ((((.((....)).)))) were, in that order, -39.8 kcal/mol and 53.2 °C.
The like results for GCTTTGCGAAAGCACAGC (((.(((....))).))) were, in that order, -47.5 kcal/mol and 50.7 °C.
As to GCTTTGCGAAAGCACTGC ((..(((....)))..)), in data set [1], the folding enthalpy is -17.5 kcal/mol. For the same sequence, the Tm in data set [2] turned out to be 43 °C.
The corresponding values for GCTTTGCGAAAGCAGTGC ((..(((....)))..)) are -13.8 kcal/mol and 38.4 °C.
The corresponding values for GCTTTGCGAAAGCATGGC ((..(((....)))..)) are -16.7 kcal/mol and 49.5 °C.
The like results for GCTTTGCGAAAGCCCAGC (((..((....))..))) were, in that order, -14.1 kcal/mol and 31.5 °C.
As for GCTTTGCGAAAGCGAAGC ((((.((....)).)))), the folding enthalpy in data set [1] is -37.2 kcal/mol. In data set [2], the Tm is 66.2 °C.
In the case of GCTTTGCGAAAGCGACGC ((.(.((....)).).)), the folding enthalpy in data set [1] is -15.2 kcal/mol. Besides, the Tm in data set [2] came to 47.6 °C.
On to GCTTTGCGAAAGCTAGGC ((.(.((....)).).)), for which the folding enthalpy in data set [1] was -15.7 kcal/mol. Also, the Tm in data set [2] amounted to 44.7 °C.
The like results for GCTTTGCGAAAGCTATGC ((.(.((....)).).)) were, in that order, -12.6 kcal/mol and 45.6 °C.
Take GCTTTGGGAAACTAAAGC (((((.(....).))))): the folding enthalpy in data set [1] is -27.4 kcal/mol. Also, the Tm in data set [2] came out at 44.3 °C.
The like results for GCTTTGTCGAAAGACAGC (((..(((....)))))) were, in that order, -12 kcal/mol and 35.3 °C.
The like results for GCTTTTCGAAAGAAAGC (((.(((....)))))) were, in that order, -25.1 kcal/mol and 44.5 °C.
As for GCTTTTCGAAAGAATAGC (((.(((....))).))), the folding enthalpy in data set [1] was -29.3 kcal/mol. Also, the Tm in data set [2] is 44 °C.
The like results for GCTTTTGGAAACAAAAAC (.(((((....))))).) were, in that order, -13.2 kcal/mol and 26.6 °C.

The values are drawn from the array DNA melting data of Ke et al. (doi:10.1101/2024.01.08.574731).
